{"source": "the RNAGym collection of RNA variant scans (doi:10.1126/science.aae0568)", "parents": {"B1": {"name": "tRNA (parent)", "chain": "GUUCCGUUGGCGUAAUGGUAACGCGUCUCCCUCCUAAGGAGAAGACUGCGGGUUCGAGUCCCGUACGGAACG"}}, "note": "Fewer inactive variants are shown than the library holds."}
{"variants_of": "B1", "test": "yeast fitness relative to wild type (ratio to wild type); higher = fitter; tRNA-Arg(CCU), competitive growth, 37 C, YPD", "in_short": "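Start and end populations of a pooled competition were compared by 100-nucleotide paired-end sequencing of gene amplicons. The Saccharomyces cerevisiae strains carried tRNA-Arg(CCU) gene variants at the native genomic locus, synthesised with a 3% per-site mutation rate at 69 sites, and competed in YPD at 37°C for 24 hours in six parallel replicates. Darwinian fitness relative to wild type was based on the change in genotype frequencies. Genotypes required ≥ 100 starting reads, and estimates < 0.5 were set to 0.5.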"}
{"variant": "GUUCCGUUGGCGUAAUGGUAAGGCGUCUCCUUCCUAAGGAGAAGACUGCGGGUUCGAGGCCCGUACGGAACG", "yeast fitness": 0.539}
{"variant": "GUUCCGUUGGCGUAAUGGUAACGCGUCUCGCUGCUAAGGAGAAGACUGGGGGUUCGAGUCGCGUACGGAACG", "yeast fitness": 0.538}
{"variant": "GUUCCGUUGGCGUAAUGGUAACGUGUCUCCCUCCUAGGAAGAAGACUCCGGGUUCGAGUCCCGUACGUAACG", "yeast fitness": "≤ 0.5"}
{"variant": "GUUCCGAUGGCGUAAUGGUAACGCGUCUCCCACCUAAGGAGUAGACUGCGGGUUCGAGUACCGUACGGAACG", "yeast fitness": 0.619}
{"variant": "GUUCCGUUGGCGUAAUGGCAACGCGUCUCCCUCCUAAGAAGAAGACUGCGGGUUCGAAUCCCGUACGGAACG", "yeast fitness": 0.613}
{"variant": "GUUCCGUUGGCGUAAUGGUAACGCGUAUCCCUCCUAAGGAGAAGACUGCGGGUUCGAGUCCCGUAUGGAACG", "yeast fitness": 0.868}
{"variant": "GUUCCGUUGGCGUAAUGGUAAAGCGUCUCCCUCCUCAGGAGAAGACUGCGGGUUGGAGUCACGUACGGAACG", "yeast fitness": 0.611}
{"variant": "GUUCCGUUGGGGUAAUGGUAACGCGUCUCCAUCCUAACGAGAAGACUGCGGGUUUGAAUCCCGUACGGAACG", "yeast fitness": 0.577}
{"variant": "GUUCCGUUGCCCUAAUGGUAACGCGUCUCCCUCCUAAGGAGAAGACUGUGGGUUCCAGUCCCGUACGGAACG", "yeast fitness": "≤ 0.5"}
{"variant": "GCUCCGUUGGCGUAAUGAUAACGCGUCUCCCUCCUAAGGAGAAGACUGCGGGUUCGAGUCCCGUACGGAACG", "yeast fitness": 0.806}
{"variant": "GUUCCGGGGGCGUAAUGGUAACGCGUCUCCCUCCUAAGGAGAAGACUGCGGGUUCGAGUCCCGUACGGAUCG", "yeast fitness": "≤ 0.5"}
{"variant": "GUUCCAUUGGCGUAAUGGUAACGCGUCUCCCUCCUAAGGAGAAGACUGCGGGUUCGAGCCCCGUACGGAACG", "yeast fitness": 0.893}
{"variant": "GUUCCGUUGGCGUAAUGGUAACGCGUCUCCUUCCUAAGGAGAAGACUGCGGGUUCGAGUGCCGUACGGAACG", "yeast fitness": 0.696}
{"variant": "GUUCCGUUGGCGUAAUGGUAACGCGUCUCCCUCCCAAGGAGAAGACUCCGGGUUUAAGUCCCGUACGGAACG", "yeast fitness": 0.573}
{"variant": "GUUCCGUUGGCGCAAUGGUAACGCGUCUCCCUCCUAAGGAGAAGUCUGCGGGUUCGAGUCCCCUACGGAACG", "yeast fitness": "≤ 0.5"}
{"variant": "GUUCCGUUGGCGUAAUGGUAACGCGUCUCCCUCCUAAGGAGAAGACUGCGGGUUAGUGUCCCGUACGGAACG", "yeast fitness": 0.694}
{"variant": "GUUCCGUUGGCAUAAUGGUAACGCGUCUCCCUCCUAAGGAGAAGACUCCGGGUUCGAGUCCCGUACCGAACG", "yeast fitness": "≤ 0.5"}
{"variant": "GUUCCGUUGGCGUAAUGGUAACGCGUCUCCCACCUAAGGAGAAGAAUGCGGGUUCGAAUCCCGUACGGAACG", "yeast fitness": "≤ 0.5"}
{"variant": "GUUCCGUUGGCGUAAUGGUAACGCAUCUCCCUCCUACGGAGAAGACUGCGGGUUCGAGUCCCGUACGGAACG", "yeast fitness": 0.757}
{"variant": "GCUCCGUUGGCGCAAUGGUAAGGCGACUCCCUCCUAAGGAGAAGACUGCGGGUUCGAGUCCCGUACGGAACG", "yeast fitness": "≤ 0.5"}
{"variant": "GUUCCGUUGGCGUAAUGGUAACGCGUCUCCAUCCUAAGGAGAAGGCUGCGGAUUAGAGUCCCGUACGGAACG", "yeast fitness": "≤ 0.5"}
{"variant": "GAUCUGUUGGCGUAAUGGUAACGCGUCUGCCUCCUAUGGAGAAGACUGCGGGUUCGAGUCCCGUACGGAACG", "yeast fitness": 0.512}
{"variant": "GUUACGUUGGCGUAAUGGUAACGCGUCUCCCUCCUAAGGAGAAGACUGCGGGUUCGAGCCCCGUACGGAACG", "yeast fitness": 0.944}
{"variant": "GUUUCGUUGGCGUAAUGGUAACGCGUCUCCCUCCUAAGGAGAAGACAGCGGGUUCGAGUCACGUACGGAACG", "yeast fitness": 0.93}
{"variant": "GUUCGGUUGGCGUAAUGGUAACGCGUCUCCCUCCUAAGGAGAAGACUGCGGGUUCGAGUCCCGUAGGCAACG", "yeast fitness": "≤ 0.5"}
{"variant": "GUUCCGUUGGCGUAAUGGUGACCCGUCUCCCUCCUAAGGAGAAGACUGCGGGUUCGAGUCCCCUACGGAACG", "yeast fitness": 0.613}
{"variant": "GUUCCAUUGGCGUAAUGGUAACGCGUCUCGCUCCUAAGGAGAAGACUGCGGGUUCGAGUGCCGUACGAAACG", "yeast fitness": "≤ 0.5"}
{"variant": "GUUCCGUUGGCGUAAUGGUAACGCGCCUCCCUCCUAAGGAGAACACUGCGGGUUCGAGUCCCGUACGGAACG", "yeast fitness": 0.77}
{"variant": "GUUCCGUUGGCGUAAUGGUAACGCGACACCUUCCUAAGGAGAAGACUGCGAGUUCGAGUCCCGUACGGAACG", "yeast fitness": "≤ 0.5"}
{"variant": "GUUCCGUUGGUGGAAUGGUUACGCGUCUCCCUCCUAAGGAGAAGACUGCGGGGUCGAGUCCCGUACGGAACG", "yeast fitness": "≤ 0.5"}
{"variant": "GUUCCGUUGGCGUAAUGGCAACGGGUCUCCCUCCCAUGGAGAAGACAGCGGGUUCGAGUCCCGUACGGAACG", "yeast fitness": "≤ 0.5"}
{"variant": "GUUCUGUUGGCGUAAUGGUAACGCGUCUACCUCCUAAGGAGAAGCCUGCGGGUUCGAGUCCCGUACGGAACG", "yeast fitness": 0.669}
{"variant": "GUUCCGUUGGCGUAAUGGUAACCCGUCUCCCUCCUAAGGAGAAGAAUGCGGGUUCAAGUCCUGUACGGAACG", "yeast fitness": 0.758}
{"variant": "GUUCCGUUGGCGACAUGGUAAAGCGUCUCCCUCCUAAGGAGAAGACUCCGGGUUCGAGUCCCGUACUGAACG", "yeast fitness": "≤ 0.5"}
{"variant": "GUGUCGUUGGCGUAAUGGUAACGCGUCUCCCUCCAAAGGAGAAGACUGCGGGUUCGAAUCCCGUACUGAACG", "yeast fitness": "≤ 0.5"}
{"variant": "GUUCCGUUGGCGUACUGGUAACGCGUCUCCCUCCUAAGAAGAAGACUGCGGGUUCAAGUCCCGUACGGAACG", "yeast fitness": "≤ 0.5"}
{"variant": "GUUCCGAUGGCGUAAUGGUGACAUGUCUCCCUCCAAAGGAGAAGACUGCGGGUUCGAGUACCGUACGGCACG", "yeast fitness": 0.548}
{"variant": "GUACCAUUGGCGUAAUGGUAACGCGUCUCCCUCCUAAGGAGAAGACUGCGGGUUCGAGUCCCGUACGGAACG", "yeast fitness": 0.981}
